Screening results: PubChem, The Scripps Research Institute Molecular Screening Center
An excerpt weighted towards active compounds, which were near 3.2% of everything screened.
TRPN1 ag = agonists of zebrafish TRPN1 channel. HEK293 zebrafish TRPN1-YFP, Fluo-8 calcium fluorescence; 100% = response to 87 µM carbachol. activation, % at 3 µM. 0.18% of 220,000 active. AID 1424;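 active means activation above its plate's cutoff, the mean activation of test wells on that plate plus 3 SD, cut at about 19% in these data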
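Material: zebrafish TRPN1-YFP in HEK293 cells; Doses: single test compound dose, 3 µM nominal, 0.3% DMSO; Timing: dye loading 1 h at 37 °C, then 30 min room temperature; Technique: intracellular calcium fluorescence with Fluo-8; Benchmarks: high carbachol 87 µM, low DMSO alone.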
CHO parental Ca = counter-screen: ATP calcium response change in parental CHO cells | inhibition, % at 5.6 µM | 0.63% of 330,000 active | AID 463079 | parental CHO-K1, ATP-induced calcium, Fluo-8 fluorescence;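 active means inhibition above that plate's mean sample inhibition plus 3 SD, cut at about 26% in these data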
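Material: Parental CHO cells | Reagent: ATP | Compound dosing: Single nominal dose of 5.6 µM per compound | Detection: Intracellular calcium via Fluo-8 no-wash fluorescent dye | Read-out: % inhibition of ATP-induced calcium mobilization | Benchmarks: Low control ATP plus DMSO, high control DMSO only | Replicates: Singlicate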
TRPML3 agonist = activates the human TRPML3 channel; AID 1448; HEK293 TRPML3-YFP, Fluo-8 calcium fluorescence; 100% = the carbachol control signal; activation, % at 3 µM; Q8TDD5; 0.29% of 220,000 active;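 active means activation above its plate's cutoff, the mean activation of the plate's test wells plus 3 SD, cut at about 12% in these data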
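Material: TRPML3-YFP stable HEK293 cells | Dosing: One concentration, 3 µM nominal, 0.3% DMSO | Timing: 125 s total fluorescence read per well | Technique: Fluo-8 calcium dye fluorescence, ex 470-495, em 515-575 nm | Measure: Percent activation from peak-to-basal fluorescence ratio, scaled between DMSO and carbachol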
OX1R antag-1 = blocks the human orexin 1 receptor | O43613 | OX1R-expressing cells, FRET antagonist read-out | 1.8% of 330,000 active | inhibition, % at 6.6 µM; in the data active means inhibition mostly above about 38%, no sharp cut-off; inactive means mostly below about 40%
GPR7 antag = blocks human GPR7 receptor signaling | P48145 | 1.1% of 290,000 active | GPR7-expressing cells, fluorescence antagonist assay | AID 1861 | inhibition, % at 4.4 µM; in the data active means inhibition above about 16%, passing the limit was not always enough;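 further: cells stimulated with the agonist NPW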
Target sequence (P48145 whole entry, looked up): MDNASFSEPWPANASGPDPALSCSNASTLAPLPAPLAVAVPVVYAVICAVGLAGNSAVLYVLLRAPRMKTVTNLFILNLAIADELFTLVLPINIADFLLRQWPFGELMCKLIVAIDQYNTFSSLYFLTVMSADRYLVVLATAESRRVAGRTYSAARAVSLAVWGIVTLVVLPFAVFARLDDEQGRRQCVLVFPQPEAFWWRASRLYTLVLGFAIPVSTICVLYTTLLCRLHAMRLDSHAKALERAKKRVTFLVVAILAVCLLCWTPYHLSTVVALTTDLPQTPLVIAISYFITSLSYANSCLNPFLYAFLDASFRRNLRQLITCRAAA
OX1R antag-2 = antagonists of human orexin 1 receptor. O43613. AID 434989. inhibition, % at 5 µM. 0.43% of 330,000 active. CHO/OX1R cells, Fluo-8 calcium fluorescence, orexin A;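 active means inhibition above its plate's threshold, mean inhibition of all tested compounds on the plate plus 3 SD, cut at about 37% in these data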
OX1R Ca confirm = confirmation of human orexin 1 receptor antagonists; shares compounds with OX1R antag-2; CHO/OX1R cells, orexin A calcium Fluo-8 fluorescence; inhibition, % at 5 µM; 38% of 1,100 active; in the data active means inhibition above about 29%
CHO Ca counter = signal in parental CHO cells, OX1R antagonist counter-screen | inhibition, % at 5.6 µM | 9.3% of 1,100 active | shares compounds with OX1R antag-2 | parental CHO-K1, ATP-induced calcium, Fluo-8 fluorescence;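 active means inhibition above a per-plate limit, the mean inhibition of that plate's test compounds plus 3 SD, cut at about 25% in these data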
OX1R HTRF confirm = OX1R (human) antagonism, HTRF confirmed. inhibition, % at 6.6 µM. shares compounds with OX1R antag-1. OX1R-expressing cells, HTRF antagonist assay. 49% of 1,800 active; in the data active means inhibition above about 55%;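 further: CHO cells expressing OX1R stimulated with orexin A at about EC80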
CHO-K1 HTRF = signal in parental CHO-K1 cells, OX1R antagonist counter-screen | shares compounds with OX1R antag-1 | HTRF counterscreen | inhibition, % at 6.6 µM | 48% of 1,800 active | AID 493232; in the data active means inhibition above about 17%
Hits are given with their value; - = inactive; . = no result shown.

SMILES	TRPN1 ag	CHO parental Ca	TRPML3 agonist	OX1R antag-1	GPR7 antag	OX1R antag-2	OX1R Ca confirm	CHO Ca counter	OX1R HTRF confirm	CHO-K1 HTRF
O=C(CSc1nnc2scc(-c3ccccc3)n12)Nc1nsc(-c2ccc(Cl)cc2)n1	-	-	-	-	-	-	.	.	.	.
CCOn1c(=O)c(-c2ccccc2)[n+]([O-])c2ccccc21	.	-	.	-	-	-	.	.	.	.
COC(=O)c1ccccc1NC(=O)CSc1nc(O)cc(=O)n1C1CCCC1	-	-	-	78.3	-	-	50.5	-	88.4	-
Cc1ccc(-c2csc3nnc(SCC(=O)Nc4nsc(-c5ccccc5)n4)n23)cc1	-	-	-	81.8	-	67.9	48.5	-	91.2	-
COCCN(Cc1nc2ccccc2c(=O)[nH]1)C(=O)COc1c(C)cc(Cl)cc1C	.	-	.	58.4	.	39.2	-	-	70.1	-
CCCn1c(SCC(=O)Nc2cccnc2Cl)n[nH]c1=O	.	-	.	-	.	-	.	.	.	.
CCOc1ccccc1C1C2=C(COC2=O)Nc2cc3c(cc21)OCO3 (stereo unspecified)	-	-	-	-	-	-	.	.	.	.
CCN(CC)P(=O)(Nc1cccc(C(F)(F)F)c1)c1ccc(N(C)C)cc1NC(=O)c1ccco1 (stereo unspecified)	-	-	-	82.0	-	87.2	64.5	-	86.1	-
Cc1cc(C(C)(C)C)oc1C(=O)N(CC(=O)NC1CCCC1)c1cccc(C(F)(F)F)c1	-	-	-	-	-	56	-	-	.	.
COc1cc(Cl)c(C)cc1NCC(=O)Nc1cccc(S(=O)(=O)N2CCCC2)c1	.	-	.	-	.	-	.	.	.	.
Nc1nc(-c2ccc(F)cc2)cc(C(F)(F)F)n1	-	-	-	-	-	-	.	.	.	.
COc1cccc(C(=O)Nc2ccccc2OC(F)(F)F)c1	-	-	-	-	-	-	.	.	.	.
COc1ccc(C(=O)Nc2ccnn2C2CCN(C(C)CSC)CC2)cc1 (stereo unspecified)	.	-	.	-	-	-	.	.	.	.
Cc1cc2nc(-c3ccc(=O)[nH]c3)n(Cc3ccccc3)c2cc1C	.	-	.	-	-	-	.	.	.	.
COc1cc(S(=O)(=O)N(CCc2ccccc2)Cc2cccs2)ccc1-n1cnnn1	-	-	-	-	-	52	-	-	.	.
N#Cc1ccccc1NC(=O)CSC1=Nc2ccccc2C2CC=NN12 (stereo unspecified)	-	-	-	84.6	-	-	-	-	-	-
COc1cc(OC)cc(C(=O)Nn2c(C)nc3ccccc3c2=O)c1	-	-	-	-	-	-	.	.	.	.
CN1CCS/C1=C/C=C1\SC(=S)N(CC(=O)O)C1=O	21.3	-	-	103.7	-	-	-	-	63.7	102.8
CCNc1oc(-c2cccc3ccccc23)nc1C#N	-	-	-	89.2	-	55.0	39.2	-	78.1	-
CCC(C(=O)N1CCOCC1)n1nc(C)c2sc3ccccc3c2c1=O (stereo unspecified)	.	-	.	-	-	-	.	.	.	.
COc1ccc(OC)c(/C=N/NC(=O)c2cc3c(OC)c(OC)ccc3[nH]2)c1	-	-	-	-	-	-	.	.	.	.
Cc1ccc(NC(=O)Nc2nnc(-c3ccncc3)s2)cc1C	-	-	-	40.7	-	-	-	-	-	-
O=C(Nc1ccc(OC(F)(F)F)cc1)N1CCN(c2ccnc3cc(Cl)ccc23)CC1	-	-	-	-	-	-	-	35	.	.
COc1ccc(S(=O)(=O)N(C)C)cc1NC(C)C(=O)Nc1cccc(C#N)c1 (stereo unspecified)	-	-	-	-	-	-	.	.	.	.
COc1ccc(/C=c2\s/c(=C/C(=O)c3ccc(C)cc3)[nH]c2=O)c(OC)c1	-	-	-	78.6	-	47.1	-	-	93.1	-
SMILES	TRPN1 ag	CHO parental Ca	TRPML3 agonist	OX1R antag-1	GPR7 antag	OX1R antag-2	OX1R Ca confirm	CHO Ca counter	OX1R HTRF confirm	CHO-K1 HTRF
Cc1cc(C(=O)OCC(=O)N(C)c2ccccc2)c(C)o1	.	-	.	-	.	-	.	.	.	.
CCc1cc2c(COC(=O)c3cc(S(=O)(=O)N4CCOCC4)ccc3F)cc(=O)oc2cc1O	.	-	.	-	.	-	-	-	.	.
O=C(Nc1ccc2nn(-c3ccccc3)nc2c1)c1cccs1	-	-	-	83.4	-	-	-	-	55.4	-
COc1ccc(NC(=O)c2cc(-c3ccccc3Cl)on2)cc1OC	.	-	.	-	-	-	30.0	-	.	.
CC1Cc2ccccc2N1S(=O)(=O)c1cccc(C(=O)c2nccn2C)c1 (stereo unspecified)	-	-	-	39.5	-	55.6	-	-	-	-
COc1cccc(NC(=O)CN(c2ccccc2OC)S(=O)(=O)c2cccs2)c1	.	-	.	-	.	-	-	-	.	.
COc1ccc(CNC(=O)c2coc(=O)c3ccccc23)cc1	-	-	-	-	-	-	.	.	.	.
O=C(Nc1ccc2nc(-c3cccs3)c(-c3cccs3)nc2c1)N1CCOCC1	-	-	-	73.0	-	-	-	-	-	-
CCc1ccccc1NC(=O)CSc1nnc(CNC(=O)c2ccco2)n1C	.	-	.	-	-	-	.	.	.	.
c1coc(CNc2nc3nonc3nc2NCc2ccco2)c1	-	-	-	73.1	-	-	-	-	-	-
O=C(CCc1ccncc1)NC1CCCc2c1cnn2-c1cc(F)cc(F)c1 (stereo unspecified)	.	-	.	-	-	46	-	-	.	.
CCCn1c(N)c(C(=O)CSc2nc3ccccc3s2)c(=O)[nH]c1=O	-	-	-	-	-	44.6	-	-	.	.
O=C(O)CSc1nc2ccccc2c(=O)[nH]1	-	-	-	-	-	-	.	.	.	.
O=C(Nc1cccc(-c2nc3ccccc3s2)c1)c1ccc2c(c1)OCO2	-	-	-	86.7	-	44.2	-	-	94.1	-
COc1ccc(-c2[nH]ncc2N=Nc2ccccc2)cc1	-	-	-	98.2	-	-	-	-	-	-
CCOc1ccc(Cl)cc1S(=O)(=O)N1CCC(C(=O)N2CCCC2)CC1	.	-	.	-	-	-	.	.	.	.
Fc1cccc(-c2cc3nc(-c4ccccc4)cc(N4CCC5(CC4)OCCO5)n3n2)c1	-	-	-	72.0	-	45.6	51.6	-	-	-
OCCn1c(SCCOc2ccccc2F)nc2ccccc21	-	-	-	104.7	-	52.3	-	-	-	-
CCn1c(C)c(C)c2cc(C(=O)Nc3cccc(Cl)c3)ccc21	-	-	-	121.4	-	-	-	-	85.1	-
